Assay results published in ChEMBL document CHEMBL3351743, “Chemopreventive effects of (-)-hinokinin against 1,2-dimethylhydrazine-induced genotoxicity and preneoplastic lesions in rat colon” (J Nat Prod, 2014).
Calls of active or inactive are those of the source. The rule behind the calls is not given here.

How the values were obtained:
Rattus norvegicus [1] = test: Toxicity in Wistar rat assessed as body weight gain at 10 to 40 mg/kg, po administered daily for 7 days; format: organism-based; design: dose 10-40 mg/kg, route oral; conditions: in vivo, 168 h
How it was run: (§1)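 Male Wistar rats, six per group, compound dosed by gavage in water/Tween 80 (97:3) daily for 7 days, with or without DMH 40 mg/kg sc. Body weight and water intake recorded daily; mean ± SD.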

Rattus norvegicus [2] = test: Toxicity in Wistar rat assessed as body weight gain at 40 mg/kg, po administered five times per week for 4 weeks; format: organism-based; design: dose 40 mg/kg, route oral; conditions: in vivo, 672 h
How it was run: (§2)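 Male Wistar rats, six per group, dosed by gavage in water/Tween 80 (97:3) five times weekly for 4 weeks, with or without DMH (four sc injections of 40 mg/kg in the first 2 weeks). Body weight and water intake recorded daily; mean ± SD.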

Rattus norvegicus [3] = test: Toxicity in Wistar rat assessed as change in water intake at 10 to 40 mg/kg, po administered daily for 7 days; format: organism-based; design: dose 10-40 mg/kg, route oral; conditions: in vivo, 168 h; how it was run: as §1
Rattus norvegicus [4] = test: Toxicity in Wistar rat assessed as change in water intake at 40 mg/kg, po administered five times per week for 4 weeks; format: organism-based; design: dose 40 mg/kg, route oral; conditions: in vivo, 672 h; how it was run: as §2
Rattus norvegicus [5] = test: Antigenotoxic activity in Wistar rat peripheral blood assessed as reduction in DMH-induced increase in nucleoids at 10 mg/kg, po administered daily for 7 days; format: functional; design: scale not given: the % may be the effect or the level left
How it was run: (§3)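 Male Wistar rats, six per group. Compound in water/Tween 80 (97:3) given by daily gavage for 7 days. DMH 40 mg/kg sc given 4 h before sampling on day 7. Cells used only at ≥80% viability. Scoring: 100 nucleoids per animal visually classed 0–3 by tail length relative to head diameter. % reduction = (DMH − treated)/(DMH − negative control) × 100, based on damaged cells.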

Rattus norvegicus [6] = test: Antigenotoxic activity in Wistar rat peripheral blood assessed as reduction in DMH-induced increase in nucleoids at 20 mg/kg, po administered daily for 7 days; format: functional; design: scale not given: the % may be the effect or the level left; how it was run: as §3
Rattus norvegicus [7] = test: Antigenotoxic activity in Wistar rat peripheral blood assessed as reduction in DMH-induced increase in nucleoids at 40 mg/kg, po administered daily for 7 days; format: functional; design: scale not given: the % may be the effect or the level left; how it was run: as §3
Rattus norvegicus [8] = test: Anticarcinogenic activity in Wistar rat colon assessed as reduction in frequency of DMH-induced aberrant crypt foci in proximal segment at 10 to 40 mg/kg, po administered five times per week for 4 weeks; format: functional, organism-based
How it was run: (§4)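 Male Wistar rats (~120 g, 4−5 weeks old, 1 week acclimation), six per group. Compound in water/Tween 80 (97:3) given by gavage five times weekly for 4 weeks. DMH dissolved in EDTA solution, 160 mg/kg total given as four sc injections of 40 mg/kg, twice weekly over the first 2 weeks. Colons formalin-fixed 24 h, stained with 0.02% methylene blue; 50 fields per segment at 100×; ACF counted, mean ± SD, ANOVA/Tukey.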

Rattus norvegicus [9] = test: Anticarcinogenic activity in Wistar rat colon assessed as reduction in frequency of DMH-induced aberrant crypt foci in middle segment at 10 to 40 mg/kg, po administered five times per week for 4 weeks; format: functional, organism-based; how it was run: as §4
Rattus norvegicus [10] = test: Anticarcinogenic activity in Wistar rat colon assessed as reduction in frequency of DMH-induced aberrant crypt foci in distal segment at 10 to 40 mg/kg, po administered five times per week for 4 weeks; format: functional, organism-based; how it was run: as §4

O=C1OC[C@H](Cc2ccc3c(c2)OCO3)[C@H]1Cc1ccc2c(c1)OCO2 [HINOKININ]
Activity (Rattus norvegicus [1]): Non-toxic
Activity (Rattus norvegicus [2]): Non-toxic
Activity (Rattus norvegicus [3]): Non-toxic
Activity (Rattus norvegicus [4]): Non-toxic
Activity (Rattus norvegicus [5]): 43.2%
Activity (Rattus norvegicus [6]): 50.4%
Activity (Rattus norvegicus [7]): 54.7%
Activity (Rattus norvegicus [8]): inactive
Activity (Rattus norvegicus [9]): Active
Activity (Rattus norvegicus [10]): Active
